# How the values were obtained:
# [1] = target: Transporter (Macaca mulatta, UniProt Q7JHP9); assay: Displacement of [3H]WIN-35428 from DAT in rhesus monkey caudate-putamen; assay type: tissue-based
# In short: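 Rhesus or cynomolgus caudate-putamen membranes (4 mg original wet weight/mL) in 50 mM Tris·HCl pH 7.4, 100 mM NaCl. Incubated 2 h at 0-4 °C with 0.3 nM [3H]WIN35,428 and a range of drug concentrations. Filtered on 0.1% BSA-soaked glass fibre filters and scintillation counted. Nonspecific binding defined with 30 μM (-)-cocaine. IC50 is the mean of ≥2 experiments in different brains, each in triplicate.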
# [2] = target: Sodium-dependent serotonin transporter (Macaca mulatta, UniProt Q9MYX0); assay: Displacement of [3H]citalopram from SERT in rhesus monkey caudate-putamen; assay type: tissue-based
# In short: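 Caudate-putamen membranes from rhesus or cynomolgus monkey (4 mg original wet weight/mL) in 50 mM Tris·HCl pH 7.4 with 100 mM NaCl. Incubated with 1 nM [3H]citalopram and a range of test drug concentrations for 2 h at 0-4 °C. Filtered over glass fibre filters pre-soaked in 0.1% polyethyleneimine, then scintillation counted. IC50 is the mean of ≥2 independent experiments in different brains, each in triplicate.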
# [3] = organism: Macaca mulatta; assay: Selectivity for rhesus monkey DAT over rhesus monkey SERT
# In short: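 Ratio of SERT IC50 ([3H]citalopram binding) to DAT IC50 ([3H]WIN35,428 binding), both measured in monkey caudate-putamen membranes.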
# Chain of Sodium-dependent serotonin transporter (Q9MYX0 whole entry): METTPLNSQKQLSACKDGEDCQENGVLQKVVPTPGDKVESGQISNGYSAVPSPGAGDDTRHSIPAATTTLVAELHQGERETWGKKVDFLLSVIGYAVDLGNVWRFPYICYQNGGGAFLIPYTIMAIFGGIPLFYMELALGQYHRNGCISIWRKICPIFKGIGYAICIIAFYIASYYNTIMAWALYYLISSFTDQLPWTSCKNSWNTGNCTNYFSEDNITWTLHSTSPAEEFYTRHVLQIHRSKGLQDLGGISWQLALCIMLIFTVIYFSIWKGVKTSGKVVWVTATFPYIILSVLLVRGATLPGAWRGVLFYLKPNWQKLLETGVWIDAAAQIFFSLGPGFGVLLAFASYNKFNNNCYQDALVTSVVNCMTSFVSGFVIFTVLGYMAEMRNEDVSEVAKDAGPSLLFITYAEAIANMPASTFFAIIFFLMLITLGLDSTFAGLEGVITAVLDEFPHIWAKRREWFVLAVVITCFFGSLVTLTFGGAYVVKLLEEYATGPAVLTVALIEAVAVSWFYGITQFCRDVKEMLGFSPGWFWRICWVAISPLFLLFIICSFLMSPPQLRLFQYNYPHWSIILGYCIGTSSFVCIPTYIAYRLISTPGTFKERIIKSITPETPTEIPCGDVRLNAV
# Chain of Transporter (Q7JHP9 whole entry): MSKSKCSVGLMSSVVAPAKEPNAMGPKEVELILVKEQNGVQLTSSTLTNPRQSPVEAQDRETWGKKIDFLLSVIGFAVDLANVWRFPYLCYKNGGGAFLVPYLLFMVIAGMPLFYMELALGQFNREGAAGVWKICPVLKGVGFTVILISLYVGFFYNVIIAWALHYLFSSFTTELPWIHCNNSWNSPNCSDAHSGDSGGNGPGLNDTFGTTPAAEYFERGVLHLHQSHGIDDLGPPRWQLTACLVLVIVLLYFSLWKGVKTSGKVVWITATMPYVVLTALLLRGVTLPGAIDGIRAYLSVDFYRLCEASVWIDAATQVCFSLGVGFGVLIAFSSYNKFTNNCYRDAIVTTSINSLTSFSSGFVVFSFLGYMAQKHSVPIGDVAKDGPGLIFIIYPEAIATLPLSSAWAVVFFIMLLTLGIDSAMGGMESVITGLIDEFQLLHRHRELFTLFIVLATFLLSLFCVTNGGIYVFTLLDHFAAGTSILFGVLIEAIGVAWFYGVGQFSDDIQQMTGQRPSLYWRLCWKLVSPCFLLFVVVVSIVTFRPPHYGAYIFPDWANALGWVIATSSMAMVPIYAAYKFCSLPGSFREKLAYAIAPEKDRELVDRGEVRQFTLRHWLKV
SMILES,IC50 [1],IC50 [2],Ratio IC50 [3]
COC(=O)C1=C(c2ccc(F)cc2)CC2CCC1S2 (stereo not drawn),220 nM,> 30000 nM,> 127
COC(=O)[C@@H]1C2CCC(C[C@@H]1c1ccc(I)cc1)S2 (stereo partly drawn),14 nM,10 nM,0.7
COC(=O)[C@H]1[C@@H](c2ccc(Cl)c(Cl)c2)CC2CC[C@H]1N2C,1.1 nM,2.5 nM,2.2
COC(=O)[C@@H]1C2CCC(C[C@@H]1c1ccc(Br)cc1)S2 (stereo partly drawn),6 nM,14 nM,2.3
COC(=O)C1=C(c2ccc(Cl)c(F)c2)CC2CCC1S2 (stereo not drawn),10 nM,> 50000 nM,> 5000
COC(=O)[C@@H]1C2CCC(C[C@@H]1c1ccc(F)c(F)c1)S2 (stereo partly drawn),32 nM,235 nM,7
COC(=O)[C@@H]1C2CCC(C[C@H]1c1ccccc1)[S+]2[O-] (stereo partly drawn),1000 nM,100000 nM,100
COC(=O)[C@@H]1C2CCC(C2)C[C@H]1c1ccc(Cl)c(Cl)c1 (stereo partly drawn),13 nM,166 nM,13
COC(=O)[C@@H]1C2CCC(C[C@@H]1c1ccc3ccccc3c1)S2 (stereo partly drawn),16 nM,13 nM,0.8
COC(=O)[C@@H]1[C@H]2CCC(C[C@H]1c1ccc(Cl)c(Cl)c1)N2C,0.4 nM,27 nM,68
COC(=O)C1=C(c2ccc(F)c(F)c2)CC2CCC1S2 (stereo not drawn),75 nM,> 10000 nM,> 133
COC(=O)[C@@H]1[C@@H]2CCC(C[C@H]1c1ccc(Cl)c(Cl)c1)O2,56 nM,2860 nM,51
COC(=O)[C@@H]1C2CCC(C[C@@H]1c1ccc(F)c(Cl)c1)S2 (stereo partly drawn),6.7 nM,370 nM,55
COC(=O)[C@@H]1C2CCC(C[C@H]1c1ccc(F)c(F)c1)[S+]2[O-] (stereo partly drawn),89 nM,> 69000 nM,> 775
COC(=O)C1=C(c2ccc(Cl)c(Cl)c2)CC2CC[C@@H]1S2,5 nM,4000 nM,800
COC(=O)[C@@H]1[C@@H]2CCC(C[C@@H]1c1ccc(Cl)c(Cl)c1)S2,22 nM,90 nM,4
COC(=O)C1=C(c2ccc(Cl)c(Cl)c2)CC2C[C@@H](O)[C@H]1N2C,7.4 nM,5370 nM,–
COC(=O)[C@@H]1C2CCC(C[C@@H]1c1ccc(Cl)c(Cl)c1)O2 (stereo partly drawn),3.3 nM,6.5 nM,2
COC(=O)[C@@H]1C2CCC(C[C@H]1c1ccc(Cl)c(Cl)c1)S2 (stereo partly drawn),6.9 nM,99 nM,14
COC(=O)[C@@H]1C2CCC(C[C@H]1c1ccc(Cl)c(Cl)c1)O2 (stereo partly drawn),3.1 nM,64.5 nM,21
COC(=O)C1=C(c2ccc(Cl)c(Cl)c2)CC2CCC1S2 (stereo not drawn),4.5 nM,> 3000 nM,> 800
COC(=O)C1=C(c2ccc(Cl)c(Cl)c2)CC2CC[C@H]1N2C,1.2 nM,867 nM,723

SMILES,IC50 [1],IC50 [2],Ratio IC50 [3]
COC(=O)[C@@H]1C2CCC(C[C@H]1c1ccc(Cl)cc1)S2 (stereo partly drawn),11 nM,1000 nM,> 91
COC(=O)C1=C(c2ccc(Cl)c(Cl)c2)CC2CCC1C2 (stereo not drawn),7.1 nM,5160 nM,727
COC(=O)C1=C(c2ccc(F)c(Cl)c2)CC2CCC1S2 (stereo not drawn),7.6 nM,> 6000 nM,> 789
COC(=O)[C@@H]1C2CCC(C[C@@H]1c1ccc(Cl)c(F)c1)[S+]2[O-] (stereo partly drawn),14 nM,> 4000 nM,> 286
COC(=O)C1=C(c2ccc(Cl)c(Cl)c2)CC2CC[C@@H]1N2C,490 nM,1900 nM,4
COC(=O)C1=C(c2ccc(Cl)c(Cl)c2)CC2CCC1O2 (stereo not drawn),10 nM,6000 nM,600
COC(=O)[C@@H]1C2CCC(C[C@H]1c1ccc(Br)cc1)S2 (stereo partly drawn),6 nM,342 nM,57
COC(=O)[C@@H]1C2CCC(C[C@@H]1c1ccc(Cl)cc1)S2 (stereo partly drawn),9.6 nM,33 nM,3.4
COC(=O)[C@@H]1C2CCC(C[C@@H]1c1ccc(Cl)c(Cl)c1)S2 (stereo partly drawn),5.7 nM,8 nM,1.5
COC(=O)[C@@H]1C2CCC(C[C@H]1c1ccc(F)c(Cl)c1)[S+]2[O-] (stereo partly drawn),23 nM,> 31000 nM,> 1350
COC(=O)[C@@H]1C2CCC(C[C@@H]1c1ccc(F)cc1)S2 (stereo partly drawn),38 nM,494 nM,13
COC(=O)C1=C(c2ccc(Cl)c(Cl)c2)CC2CC[C@H]1S2,2.5 nM,2600 nM,1040
COC(=O)C1=C(c2ccccc2)CC2CCC1[S+]2[O-] (stereo not drawn),6000 nM,> 10000 nM,> 1.6
COC(=O)[C@@H]1C2CCC(C[C@H]1c1ccc(F)cc1)S2 (stereo partly drawn),59 nM,> 11000 nM,> 186
COC(=O)[C@@H]1C2CCC(C[C@@H]1c1ccccc1)S2 (stereo partly drawn),117 nM,> 3000 nM,> 29
COC(=O)C1=C(c2ccc(Cl)c(Cl)c2)CC2C[C@@H](O)[C@@H]1N2C,265 nM,1590 nM,–
COC(=O)[C@@H]1[C@@H]2[C@H](O)CC(C[C@H]1c1ccc(Cl)c(Cl)c1)N2C,482 nM,5300 nM,11
COC(=O)[C@H]1[C@@H](c2ccc(Cl)c(Cl)c2)CC2CC[C@H]1O2,3.3 nM,4.7 nM,1.4
COC(=O)[C@@H]1C2CCC(C[C@H]1c1ccccc1)S2 (stereo partly drawn),140 nM,> 8000 nM,> 57
COC(=O)[C@@H]1C2CCC(C[C@H]1c1ccc(I)cc1)S2 (stereo partly drawn),9 nM,70 nM,8
COC(=O)[C@@H]1[C@@H]2CCC(C[C@@H]1c1ccc(Cl)c(Cl)c1)O2,47 nM,58 nM,1.2
COC(=O)[C@@H]1C2CCC(C2)C[C@@H]1c1ccc(Cl)c(Cl)c1 (stereo partly drawn),9.6 nM,33 nM,3.4

SMILES,IC50 [1],IC50 [2],Ratio IC50 [3]
COC(=O)C1=C(c2ccc(Cl)c(Cl)c2)CC2CC[C@@H]1O2,58 nM,46700 nM,805
COC(=O)[C@@H]1[C@H]2CCC(C[C@H]1c1ccc(Cl)c(Cl)c1)S2,4.9 nM,39 nM,8
COC(=O)[C@@H]1C2CCC(C[C@H]1c1ccc(F)c(F)c1)S2 (stereo partly drawn),11.3 nM,1000 nM,88
COC(=O)[C@@H]1[C@@H]2CCC(C[C@H]1c1ccc(Cl)c(Cl)c1)S2,10 nM,139 nM,14
COC(=O)[C@@H]1C2CCC(C[C@H]1c1ccc(F)c(Cl)c1)S2 (stereo partly drawn),7.1 nM,480 nM,68
COC(=O)C1=C(c2ccc(I)cc2)CC2CCC1S2 (stereo not drawn),6.7 nM,> 8000 nM,> 1300
COC(=O)C1=C(c2ccc(Br)cc2)CC2CCC1S2 (stereo not drawn),9.1 nM,> 25000 nM,> 2750
COC(=O)[C@@H]1C2CCC(C[C@H]1c1ccc(Br)cc1)[S+]2[O-] (stereo partly drawn),14 nM,> 24000 nM,> 1710
COC(=O)C1=C(c2ccc(Cl)c(Cl)c2)CC2CC[C@H]1O2,4.6 nM,2120 nM,460
COC(=O)C1=C(c2ccc3ccccc3c2)CC2CCC1S2 (stereo not drawn),8 nM,> 1000 nM,> 163
COC(=O)[C@@H]1[C@H]2[C@H](O)CC(C[C@@H]1c1ccc(Cl)c(Cl)c1)N2C,0.3 nM,15 nM,50
COC(=O)[C@@H]1C2CCC(C[C@@H]1c1ccc(Cl)c(Cl)c1)[S+]2[O-] (stereo partly drawn),5.3 nM,120 nM,23
COC(=O)[C@H]1[C@@H](c2ccc(Cl)c(Cl)c2)CC2CC[C@H]1S2,2 nM,3 nM,1.5
COC(=O)[C@@H]1C2CCC(C[C@H]1c1ccc(Cl)c(Cl)c1)[S+]2[O-] (stereo partly drawn),7.8 nM,> 3000 nM,> 346
COC(=O)[C@@H]1C2CCC(C[C@H]1c1ccc3ccccc3c1)S2 (stereo partly drawn),8 nM,36 nM,4.5
COC(=O)[C@@H]1[C@H]2[C@H](O)CC(C[C@H]1c1ccc(Cl)c(Cl)c1)N2C,0.76 nM,1220 nM,1610
COC(=O)[C@@H]1[C@H]2CCC(C[C@H]1c1ccc(Cl)c(Cl)c1)O2,2.3 nM,31 nM,13
COC(=O)[C@@H]1C2CCC(C[C@@H]1c1ccc(Cl)c(F)c1)S2 (stereo partly drawn),6 nM,17 nM,3
COC(=O)[C@@H]1C2CCC(C[C@H]1c1ccc(Cl)c(F)c1)[S+]2[O-] (stereo partly drawn),17 nM,> 14000 nM,> 824
COC(=O)[C@@H]1C2CCC(C[C@H]1c1ccc(Cl)c(F)c1)S2 (stereo partly drawn),7 nM,702 nM,100
COC(=O)C1=C(c2ccccc2)CC2CCC1S2 (stereo not drawn),910 nM,> 10000 nM,> 11

# — ChEMBL document CHEMBL1144528, “Synthesis of 8-thiabicyclo[3.2.1]octanes and their binding affinity for the dopamine and serotonin transporters” (Bioorg Med Chem, 2007)
